Reference: ChEMBL document CHEMBL1811795, “Photolabile ubiquinone analogues for identification and characterization of quinone binding sites in proteins” (Bioorg Med Chem, 2010)
Activity calls are given as the source filed them. The rule behind the calls is not given here.

Assays:
[1] = Photo stability of the compound assessed as decomposition at 500 uM after 10 mins of UV-illumination; type: physicochemical
Rhodobacter capsulatus [2] = assay: Activity of Rhodobacter capsulatus NADH-ubiquinone oxidoreductase
Method in brief: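 R. capsulatus membranes (aerobic, dark, 32 °C growth) assayed for NADH:quinone reductase at 25 °C: 50 mM Tris–Cl pH 8, 10 mM KCl, 5 mM MgCl2, 0.2 µg/mL gramicidin A, 150 µM NADH. Quinone varied 0.2–3 Km; Michaelis–Menten fit of initial rates gives apparent Km and Vmax. NADH oxidation read at 340 nm.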

Bacillus subtilis [3] = assay: Activity of Bacillus subtilis Succinate-ubiquinone oxidoreductase
Method in brief: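 Purified detergent-solubilized B. subtilis Complex II ([…]): succinate-driven DCPIP reduction followed at 600 nm, 20 mM succinate, quinone (50 mM as printed) as primary acceptor, 50 mM potassium phosphate pH 7.4 with 1 mM KCN and 0.1 mM EDTA, room temperature, started by quinone; Vmax reported.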

Bacillus subtilis [4] = assay: Inhibition of photo labeled detergent solubilized succinate:ubiquinone oxidoreductase activity in Bacillus subtilis measured in dark
Method in brief: (§1)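 Purified Complex II (5 µM, detergent) with 10–75 µM azidoquinone in 50 mM potassium phosphate, 1 mM EDTA, pH 7.4, illuminated on ice with mid-wavelength UV at 7 cm; timed aliquots held dark on ice. SQR activity then measured within 1 h by DCPIP reduction with Q1 as acceptor.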

Escherichia coli [5] = assay: Activity of Escherichia coli WrbA
Method in brief: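 Purified E. coli WrbA in 20 mM potassium phosphate pH 7.2, room temperature, with 100 µM FMN, 200 µM NADH and 200 µM quinone; NADH oxidation followed at 340 nm; Vmax reported.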

Rhodobacter capsulatus [6] = assay: Activity of Rhodobacter capsulatus NADH-ubiquinone oxidoreductase at 50 uM post UV-illuminated compound
Bacillus subtilis [7] = assay: Inhibition of Bacillus subtilis Succinate-ubiquinone oxidoreductase using Q1 as substrate
Method in brief: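 Purified B. subtilis Complex II (from a strain overproducing it, solubilised in dodecylmaltoside), 5 µM, in 50 mM potassium phosphate, 1 mM EDTA, pH 7.4. Illuminated on ice with mid-wavelength UV at 7 cm, with 10–75 µM azidoquinone. Samples held dark on ice, then assayed within 1 h: succinate:Q1 reductase, read as DCPIP reduction at 600 nm, room temperature.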

Rhodobacter capsulatus [8] = assay: Inhibition of NADH:ferricyanide reductase activity of Rhodobacter capsulatus NADH-ubiquinone oxidoreductase at 20 uM after 20 mins of UV-illumination
Rhodobacter capsulatus [9] = assay: Activity of Rhodobacter capsulatus NADH-ubiquinone oxidoreductase at 50 uM UV-illuminated compound
Method in brief: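 R. capsulatus membranes incubated with 50 µM previously UV-illuminated azidoquinone, then NADH:O2 reductase (NADH oxidase) activity measured. Runs without additions and with the unmodified quinone were done in parallel.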

Rhodobacter capsulatus [10] = assay: Inhibition of NADH:Q1 reductase activity of Rhodobacter capsulatus NADH-ubiquinone oxidoreductase at 20 uM; conditions: TDE = time-dependent effect
Method in brief: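 Membranes in Buffer A (50 mM Bis–Tris propane pH 6.8, 20 mM KCl, 10 mM MgCl2) at 1 mg/mL protein, preincubated 5 min dark with ~20 µM azidoquinone, UV-illuminated up to 10 min at 7 cm, 4 °C. NADH:Q1 reductase then read at 340 nm, 25 °C, pH 8.0 Tris–Cl with 5 mM KCN, 100 µM Q1, 150 µM NADH.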

Bacillus subtilis [11] = assay: Inhibition of Bacillus subtilis Succinate-ubiquinone oxidoreductase using Q0 as substrate
Method in brief: (§2)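 Succinate:quinone reductase of purified B. subtilis Complex II, read as DCPIP reduction at 600 nm. Conditions: 20 mM succinate, 50 mM potassium phosphate pH 7.4, 1 mM KCN, 0.1 mM EDTA, room temperature, quinone starting the reaction. HQNO added at 10 µM final; percent inhibition recorded.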

Escherichia coli [12] = assay: Inhibition of photo labeled Escherichia coli WrbA activity at 50 uM; conditions: TDE = time-dependent effect
Method in brief: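 WrbA (10 µM) with 50 µM azidoquinone in 20 mM potassium phosphate pH 7.2, on ice, under mid-wavelength UV light at 7 cm; aliquots taken over time and kept dark on ice. Activity then read within 1 h as NADH oxidation at 340 nm with 100 µM FMN, 200 µM NADH and 200 µM quinone.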

Bacillus subtilis [13] = assay: Inhibition of photo labeled detergent solubilized succinate:ubiquinone oxidoreductase activity of respiratory chain in Bacillus subtilis after 5 mins of UV-illumination; method in brief: as §1
Bacillus subtilis [14] = assay: Inhibition of Bacillus subtilis Succinate-ubiquinone oxidoreductase using AzQ0 as substrate; method in brief: as §2
Rhodobacter capsulatus [15] = assay: Inhibition of Rhodobacter capsulatus NADH-ubiquinone oxidoreductase using DMB as substrate
Rhodobacter capsulatus [16] = assay: Inhibition of Rhodobacter capsulatus NADH-ubiquinone oxidoreductase using Q0 as substrate
Rhodobacter capsulatus [17] = assay: Inhibition of Rhodobacter capsulatus NADH-ubiquinone oxidoreductase using AzQ1 as substrate
Rhodobacter capsulatus [18] = assay: Inhibition of Rhodobacter capsulatus NADH-ubiquinone oxidoreductase using AzQ0 as substrate
Rhodobacter capsulatus [19] = assay: Inhibition of Rhodobacter capsulatus NADH-ubiquinone oxidoreductase using DAzB as substrate
Rhodobacter capsulatus [20] = assay: Inhibition of Rhodobacter capsulatus NADH-ubiquinone oxidoreductase using Q1 as substrate
Rhodobacter capsulatus [21] = assay: Inhibition of NADH:Q1 reductase activity of Rhodobacter capsulatus NADH-ubiquinone oxidoreductase at 20 uM after 5 mins of UV-illumination in presence of 5 uM NADH
Method in brief: (§3)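 R. capsulatus membranes, 1 mg/mL protein in Bis–Tris propane buffer pH 6.8, preincubated 5 min in the dark with about 20 µM azidoquinone. Then illuminated with mid-wavelength UV at 7 cm, 4 °C, in a quartz cuvette. Where stated, 5 µM NADH was added (with KCN) before illumination. NADH:Q1 reductase assayed straight after: 340 nm, 25 °C, Tris–Cl pH 8.0, 5 mM KCN, 100 µM Q1, 150 µM NADH, gramicidin.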

Rhodobacter capsulatus [22] = assay: Inhibition of NADH:Q1 reductase activity of Rhodobacter capsulatus NADH-ubiquinone oxidoreductase at 20 uM after 5 mins of UV-illumination; method in brief: as §3

SMILES | Km (Rhodobacter capsulatus [2]) [µM] | Vmax (Rhodobacter capsulatus [2]) [µmol/min/mg] | Vmax (microM/min/mg) (Bacillus subtilis [3]) | inhibition (Bacillus subtilis [4]) | Vmax (microM/min/mg) (Escherichia coli [5]) | other results
CC1=CC(=O)C(N=[N+]=[N-])=C(C)C1=O | 86 | 0.59 | 4.72 | inactive | 464 | Stability [1]: Unstable; inhibition (Rhodobacter capsulatus [6]): inactive
COC1=C(OC)C(=O)C(CC=C(C)C)=C(C)C1=O | 23 | 0.67 | 2.52 | inactive | < 10 | Imax (Bacillus subtilis [7]): 90%
COC1=C(OC)C(=O)C(CCCCCN=[N+]=[N-])=C(C)C1=O | 21 | 0.35 | 2.57 | inactive |  | inhibition (Rhodobacter capsulatus [8]): inactive; inhibition (Rhodobacter capsulatus [9]): 20%; inhibition (Rhodobacter capsulatus [10]): tde
COC1=C(OC)C(=O)C(C)=CC1=O | 75 | 0.37 | 2.19 | inactive | 684 | Imax (Bacillus subtilis [11]): 88%
COC1=C(OC)C(=O)C(N=[N+]=[N-])=C(C)C1=O | 52 | 0.58 | 3.72 | inactive | 724 | inhibition (Escherichia coli [12]): tde; Stability [1]: Stable; inhibition (Bacillus subtilis [13]): Active; inhibition (Rhodobacter capsulatus [9]): 20%; Imax (Bacillus subtilis [14]): 89%
C/C=C(\C)[C@H](O)[C@H](C)/C=C(C)/C=C/C/C(C)=C/Cc1nc(OC)c(OC)c(O)c1C |  |  |  |  |  | Imax (Rhodobacter capsulatus [15]): 75%; Imax (Rhodobacter capsulatus [16]): 68%; Imax (Rhodobacter capsulatus [17]): 79%; Imax (Rhodobacter capsulatus [18]): 68%; Imax (Rhodobacter capsulatus [19]): 71%; Imax (Rhodobacter capsulatus [20]): 73%
[N-]=[N+]=NC1=CC(=O)C=CC1=O |  |  |  |  |  | inhibition (Rhodobacter capsulatus [21]): Active; inhibition (Rhodobacter capsulatus [22]): Active
C=C(C)[C@H]1Cc2c(ccc3c2O[C@@H]2COc4cc(OC)c(OC)cc4[C@@H]2C3=O)O1 |  |  |  |  |  | Imax (Rhodobacter capsulatus [15]): 63%; Imax (Rhodobacter capsulatus [16]): 48%; Imax (Rhodobacter capsulatus [17]): 79%; Imax (Rhodobacter capsulatus [18]): 53%; Imax (Rhodobacter capsulatus [19]): 53%; Imax (Rhodobacter capsulatus [20]): 68%
CC1=CC(=O)C=C(C)C1=O | 100 | 0.35 | 3.99 | inactive | 546 | 
